Data on 27 molecules can be found in ChEMBL document CHEMBL1126283, “Thromboxane receptor antagonism combined with thromboxane synthase inhibition. 4. 8-[[(4-Chlorophenyl)sulfonyl]amino]-4-(3-(3-pyridinyl) propyl)octanoic acid and analogs” (J Med Chem, 1992).

One experiment is filed under the species Canis familiaris. The experiment is described as follows: Evaluated for contraction of dog saphenous vein. It is filed as functional, organism-based. The settings on record: Canis lupus familiaris, read-out: pA2 (converted). The method in brief: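 Dog saphenous vein rings contracted with U 46619; antagonism expressed as pA2. Number of determinations = 1, with more than 12 rings per determination and a single drug concentration applied to each ring.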

The species entered for experiment [1] is Homo sapiens. Kind of experiment: Evaluated in vitro for the inhibition of U 46619 induced aggregation of platelet-rich plasma. In short, it runs like this:
(§1)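 Antagonism of aggregation induced by the PGH2/TxA2 mimetic U 46619, run in human washed platelets (WP) and in platelet-rich plasma (PRP); IC50 reported. Values come from one or two determinations.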

The species named for experiment [2] is Homo sapiens. Kind of experiment: In vitro inhibition of U 46619 induced aggregation of washed platelets. The method in brief:
as §1

The target in a further experiment is T1, Thromboxane-A synthase (Homo sapiens, UniProt P24557).
T1 sequence (P24557 whole entry): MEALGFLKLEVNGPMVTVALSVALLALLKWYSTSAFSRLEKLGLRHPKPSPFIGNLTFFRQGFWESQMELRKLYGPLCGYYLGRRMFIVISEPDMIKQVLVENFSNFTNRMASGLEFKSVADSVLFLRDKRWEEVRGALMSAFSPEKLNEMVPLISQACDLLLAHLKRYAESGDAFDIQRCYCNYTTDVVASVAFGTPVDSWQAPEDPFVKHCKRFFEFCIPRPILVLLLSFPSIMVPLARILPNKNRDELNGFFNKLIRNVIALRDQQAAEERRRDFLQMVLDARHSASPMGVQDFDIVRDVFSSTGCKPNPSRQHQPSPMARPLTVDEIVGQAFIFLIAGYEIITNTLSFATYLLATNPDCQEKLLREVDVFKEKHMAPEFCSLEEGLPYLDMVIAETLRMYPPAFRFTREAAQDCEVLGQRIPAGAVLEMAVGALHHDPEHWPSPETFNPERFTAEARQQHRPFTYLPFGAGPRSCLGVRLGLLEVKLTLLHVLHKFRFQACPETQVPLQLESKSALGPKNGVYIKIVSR
Kind of experiment: In vitro inhibition of Thromboxane A2 synthase.

The species entered for experiment [3] is Cavia porcellus. Kind of experiment: Inhibition of bronchoconstriction in guinea pigs. It is filed as functional. Particulars: Lung. The method in brief:
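Guinea pigs with cannulated trachea, ventilated at 40 strokes/min, given succinylcholine (1.0 mg/kg). Arachidonic acid priming dose 0.25 mg/kg iv, then 0.5 mg/kg iv. Test compound was then given as an iv bolus, with a 0.5 mg/kg AA challenge 5 min later. Peak insufflation pressure expressed as % of control. Five doses (0.1-1000 µg/kg), 6-8 animals per dose, ED50 derived.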

The subject of experiment [4] is Cavia porcellus. Kind of experiment: Ex vivo inhibition of U-46,619-induced aggregation of guinea pig platelets after peroral administration of 10 mg/kg dose at 1 hr time. It is filed as functional. Particulars: route oral. The method in brief:
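Fasted (12-16 h) male Hartley guinea pigs (350-400 g), 3-6 per group, dosed orally in a 3% fortified cornstarch suspension vehicle. At 1 h (or 6 h), animals under methoxyflurane anaesthesia were bled by cardiac puncture into citrate (0.0129 M final). PRP (500g, 7 min) was stirred 1 min at 37 °C, then U 46619 added. Result reported as EC50 drug-treated / EC50 vehicle.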

Experiment [5] is filed under the species Homo sapiens. Kind of experiment: In vitro inhibition of U 46619 induced aggregation of washed platelets(WP). The method in brief:
as §1

Experiment [6] deals with Cavia porcellus. The experiment is described as follows: Ex vivo inhibition of U-46,619-induced aggregation of guinea pig platelets after peroral administration of 10 mg/kg dose at 6 hr time. It is filed as functional. Particulars: route oral. The method in brief:
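Male Hartley guinea pigs (350-400 g), fasted 12-16 h, dosed orally in 3% fortified cornstarch suspension vehicle; groups of three to six. At 6 h, cardiac-puncture blood drawn under methoxyflurane into citrate (0.0129 M final). PRP obtained at 500g, 7 min. PRP preincubated 1 min at 37 °C with stirring, then U 46619 added. Aggregation ratio = EC50 drug-treated/EC50 vehicle-treated.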

Usually IC50 stands for the concentration needed to halve the response being measured. Higher therefore signals weaker potency. For the molecule `Cc1ccc(S(=O)(=O)NCCCCC(CCCc2cccnc2)CCC(=O)O)cc1` (centres undefined), the Kb in the experiment filed under Canis familiaris is 1.55 nM. The IC50 turned out to be 15200 nM in the experiment filed under Homo sapiens [1], 58 nM in the experiment filed under Homo sapiens [2] and 1 nM at Thromboxane-A synthase.
With `Cc1ccncc1CCCC(CCCCNS(=O)(=O)c1ccc(Cl)cc1)CCC(=O)O` (centres undefined), the IC50 in the experiment listed under Homo sapiens [1] stood at 4860 nM; in the experiment listed under Homo sapiens [2], 6 nM; against Thromboxane-A synthase, 1 nM.
The term ED50 denotes the midpoint of the dose-response relation. High values mean a need for a large dose, low ones an effect at a small dose. Take `O=C(O)CSC(CCCCNS(=O)(=O)c1ccc(Cl)cc1)CCCc1cccnc1` (centres undefined): the Kb in the experiment filed under Canis familiaris is 0.269 nM. Besides, the ED50 in the experiment filed under Cavia porcellus [3] turned out to be 7.42 µg/kg. Moreover, the Concentration ratio with Cavia porcellus [4] was 33. Further, the figures for the IC50 in the experiment filed under Homo sapiens [1], in the experiment listed under Homo sapiens [2] and on Thromboxane-A synthase were 400 nM, 6 nM and 2 nM, respectively.
`CC(C)(CC(CCCCNS(=O)(=O)c1ccc(Cl)cc1)CCCc1cccnc1)C(=O)O` (centres undefined): the Kb in the experiment filed under Canis familiaris was 1 nM. Besides, in the experiment on Cavia porcellus [4], the Concentration ratio was determined as 8.7. The IC50 in the experiment listed under Homo sapiens [1] is 3700 nM; in the experiment listed under Homo sapiens [2] it was 18 nM; at Thromboxane-A synthase, 20 nM.
In the case of `O=C(O)CCC(CCCCNS(=O)(=O)c1ccc2ccccc2c1)CCCc1cccnc1` (centres undefined), the IC50 in the experiment listed under Homo sapiens [1] is 2800 nM; in the experiment listed under Homo sapiens [2], 240 nM; against Thromboxane-A synthase it was 1.5 nM.
Consider `O=S(=O)(NCCCCC(CCCO)CCCc1cccnc1)c1ccc(Cl)cc1` (centres undefined), for which the IC50 in the experiment filed under Homo sapiens [2] is 2360 nM; against Thromboxane-A synthase, 70 nM.
For `CCOC(=O)CCC(CCCCNS(=O)(=O)c1ccc(Cl)cc1)CCCc1cccnc1` (centres undefined), the Concentration ratio with Cavia porcellus [4] is 3.
For `O=C(O)C(CCCCNS(=O)(=O)c1ccc(Cl)cc1)CCCc1cccnc1` (centres undefined), the IC50 in the experiment filed under Homo sapiens [5] was found to be 9300 nM; against Thromboxane-A synthase, 90 nM.
For `O=C(O)CCC(CCCCNS(=O)(=O)c1ccc(C(F)(F)F)cc1)CCCc1cccnc1` (centres undefined), the IC50 amounted to 610 nM in the experiment filed under Homo sapiens [1], 230 nM in the experiment listed under Homo sapiens [2] and 2 nM against Thromboxane-A synthase.
Consider `O=C(O)CCC(C/C=C/c1cccnc1)CCCCNS(=O)(=O)c1ccc(Cl)cc1` (centres undefined), for which the Kb in the experiment listed under Canis familiaris is 0.603 nM. In addition, the figures for the half-inhibitory concentration (IC50) in the experiment listed under Homo sapiens [1], in the experiment filed under Homo sapiens [2] and against Thromboxane-A synthase were 1190 nM, 27 nM and 7 nM, respectively.
Consider `O=C(O)/C=C/C(CCCCNS(=O)(=O)c1ccc(Cl)cc1)CCCc1cccnc1` (centres undefined), for which the IC50 in the experiment listed under Homo sapiens [1] worked out at 770 nM; in the experiment listed under Homo sapiens [2], 70 nM; on Thromboxane-A synthase, 10 nM.
Turning to `O=C(O)CCCCO/N=C(/c1cccnc1)c1cccc(C(F)(F)F)c1` [RIDOGREL], the ED50 in the experiment listed under Cavia porcellus [3] amounted to 48.3 µg/kg. The Concentration ratio with Cavia porcellus [4] was determined as 5.6.
As to `CC(CC(CCCCNS(=O)(=O)c1ccc(Cl)cc1)CCCc1cccnc1)C(=O)O` (centres undefined), the Kb in the experiment filed under Canis familiaris is 1.48 nM. Also, the Concentration ratio in the experiment on Cavia porcellus [4] was determined as 9. The values for the IC50 in the experiment listed under Homo sapiens [1], in the experiment listed under Homo sapiens [2] and at Thromboxane-A synthase were 2900 nM, 53 nM and 3 nM, respectively.
For the molecule `O=C(O)CC(CCCCNS(=O)(=O)c1ccc(Cl)cc1)CCCc1cccnc1` (centres undefined), the Kb in the experiment listed under Canis familiaris is 3.72 nM. In addition, the figures for the IC50 in the experiment filed under Homo sapiens [2] and against Thromboxane-A synthase were 200 nM and 7 nM, respectively.
For `O=C(O)CCC(CCCCNS(=O)(=O)c1ccc(Cl)cc1)CCOc1cccnc1` (centres undefined), in the experiment filed under Canis familiaris, the Kb is 0.398 nM. In the experiment listed under Cavia porcellus [3], this molecule showed an ED50 of 5.2 µg/kg. Further, the Concentration ratio with Cavia porcellus [6] and in the experiment on Cavia porcellus [4] was >100 each time. Also, the results for the IC50 in the experiment listed under Homo sapiens [1], in the experiment filed under Homo sapiens [2] and on Thromboxane-A synthase were 280 nM, 13 nM and 3 nM, respectively.
On to `COc1ccc(S(=O)(=O)NCCCCC(CCCc2cccnc2)CCC(=O)O)cc1` (centres undefined), for which the 50% inhibitory concentration (IC50) in the experiment filed under Homo sapiens [1] came to 1340 nM; in the experiment filed under Homo sapiens [2], 220 nM; on Thromboxane-A synthase, 3 nM.
Take `O=C(O)C(=O)NC(CCCCNS(=O)(=O)c1ccc(Cl)cc1)CCCc1cccnc1` (centres undefined): the Kb in the experiment filed under Canis familiaris was 1.86 nM. Also, the IC50 in the experiment listed under Homo sapiens [1] is 11300 nM; in the experiment listed under Homo sapiens [2], 590 nM; at Thromboxane-A synthase, 150 nM.
For `O=C(O)CCC(CCCCNS(=O)(=O)c1ccc(F)cc1)CCCc1cccnc1` (centres undefined), the concentration for half-maximal inhibition (IC50) in the experiment filed under Homo sapiens [1] was > 30000 nM; in the experiment listed under Homo sapiens [2] it was 108 nM; at Thromboxane-A synthase, 1 nM.
Regarding `O=C(O)CCC(CCCCNS(=O)(=O)c1ccc(Cl)cc1)CCCc1ccc[n+]([O-])c1` (centres undefined), the Kb in the experiment listed under Canis familiaris is 7.41 nM. The IC50 is 8700 nM in the experiment filed under Homo sapiens [1], 500 nM in the experiment listed under Homo sapiens [2] and 3 nM on Thromboxane-A synthase.
As for `O=C(O)COC(CCCCNS(=O)(=O)c1ccc(Cl)cc1)CCCc1cccnc1` (centres undefined), the Concentration ratio in the experiment with Cavia porcellus [4] is 2.6. In addition, the IC50 in the experiment listed under Homo sapiens [1] was determined as 1600 nM; in the experiment listed under Homo sapiens [2] it was 15 nM; on Thromboxane-A synthase, 18 nM.
On to `NC(=O)CCC(CCCCNS(=O)(=O)c1ccc(Cl)cc1)CCCc1cccnc1` (centres undefined), for which the IC50 in the experiment listed under Homo sapiens [2] was > 10000 nM; on Thromboxane-A synthase, 60 nM.
On to `[N-]=[N+]=Nc1ccc(S(=O)(=O)NCCCCC(CCCc2cccnc2)CCC(=O)O)cc1` (centres undefined), for which the IC50 in the experiment filed under Homo sapiens [1] is 2000 nM; in the experiment listed under Homo sapiens [2], 35 nM; against Thromboxane-A synthase, 4 nM.
Take `CS(=O)(=O)c1ccc(S(=O)(=O)NCCCCC(CCCc2cccnc2)CCC(=O)O)cc1` (centres undefined): the IC50 in the experiment filed under Homo sapiens [2] is > 10000 nM; at Thromboxane-A synthase, 4 nM.
As to `O=C(O)CCC(CCCCNS(=O)(=O)c1ccc(Cl)cc1)CCCc1cccnc1` (centres undefined), in the experiment filed under Cavia porcellus [3], the ED50 came to 5.75 µg/kg. The Concentration ratio with Cavia porcellus [6] is on record as 11.8; in the experiment with Cavia porcellus [4], 27.3. Moreover, the IC50 on Thromboxane-A synthase is 20 nM.
Regarding `O=C(O)CCC(CCCCNS(=O)(=O)c1ccc(Cl)cc1)CCCn1ccnc1` (centres undefined), the Kb in the experiment listed under Canis familiaris was 5.5 nM. Also, the results for the IC50 in the experiment listed under Homo sapiens [1], in the experiment listed under Homo sapiens [2] and at Thromboxane-A synthase were 3700 nM, 980 nM and 3 nM, respectively.
As to `O=S(=O)(NCCCCC(CCCc1cccnc1)CCC1N=NN=N1)c1ccc(Cl)cc1` (centres undefined), in the experiment listed under Canis familiaris, the Kb is 0.468 nM. Further, the Concentration ratio in the experiment with Cavia porcellus [4] came to 10. Moreover, the IC50 amounted to 910 nM in the experiment filed under Homo sapiens [1], 22 nM in the experiment listed under Homo sapiens [2] and 5 nM on Thromboxane-A synthase.
Regarding `O=C(O)CCC(CCCCNS(=O)(=O)c1ccc(Cl)cc1)CCn1ccnc1` (centres undefined), in the experiment listed under Canis familiaris, the Kb is 34.7 nM. Moreover, the IC50 stood at 1520 nM in the experiment filed under Homo sapiens [2] and 40 nM against Thromboxane-A synthase.
